Assay results published in ChEMBL document CHEMBL1138430, “Novel tetrahydroisoquinolines are histamine H3 antagonists and serotonin reuptake inhibitors” (Bioorg Med Chem Lett, 2007).
The source made the active and inactive calls. The calls are words filed in the database; no cut-off is given here.

Tests used:
Histamine H3 receptor [1] = molecular target: T1, Histamine H3 receptor (Homo sapiens, UniProt Q9Y5N1); assay: Binding affinity at human histamine H3 receptor
Histamine H3 receptor [2] = molecular target: T1, Histamine H3 receptor; assay: Antagonist activity at human histamine H3 receptor; type: functional; details: read-out: pA2 (converted)
Homo sapiens = species on record: Homo sapiens; assay: Binding affinity at adrenergic alpha-2 receptor at 1 uM
[3] = molecular target: T2, Alpha-1A adrenergic receptor (Homo sapiens) (UniProt P35348); assay: Binding affinity at adrenergic alpha-1 receptor at 1 uM
T2 sequence (whole entry): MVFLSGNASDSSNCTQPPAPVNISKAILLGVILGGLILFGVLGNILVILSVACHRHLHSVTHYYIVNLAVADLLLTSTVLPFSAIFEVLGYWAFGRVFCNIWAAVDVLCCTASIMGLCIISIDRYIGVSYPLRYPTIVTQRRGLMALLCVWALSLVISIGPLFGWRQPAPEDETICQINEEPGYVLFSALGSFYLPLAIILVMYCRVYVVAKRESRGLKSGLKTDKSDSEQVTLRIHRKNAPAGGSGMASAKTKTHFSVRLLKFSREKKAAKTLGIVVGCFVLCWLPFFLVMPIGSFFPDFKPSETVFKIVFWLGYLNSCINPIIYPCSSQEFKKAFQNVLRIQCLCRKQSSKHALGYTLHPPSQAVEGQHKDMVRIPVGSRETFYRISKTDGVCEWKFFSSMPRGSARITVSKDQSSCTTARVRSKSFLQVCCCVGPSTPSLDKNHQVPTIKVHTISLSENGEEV

[4] = molecular target: T3, Muscarinic acetylcholine receptor M2 (Homo sapiens) (UniProt P08172); assay: Binding affinity at muscarinic M2 receptor at 1 uM
T3 sequence (whole entry): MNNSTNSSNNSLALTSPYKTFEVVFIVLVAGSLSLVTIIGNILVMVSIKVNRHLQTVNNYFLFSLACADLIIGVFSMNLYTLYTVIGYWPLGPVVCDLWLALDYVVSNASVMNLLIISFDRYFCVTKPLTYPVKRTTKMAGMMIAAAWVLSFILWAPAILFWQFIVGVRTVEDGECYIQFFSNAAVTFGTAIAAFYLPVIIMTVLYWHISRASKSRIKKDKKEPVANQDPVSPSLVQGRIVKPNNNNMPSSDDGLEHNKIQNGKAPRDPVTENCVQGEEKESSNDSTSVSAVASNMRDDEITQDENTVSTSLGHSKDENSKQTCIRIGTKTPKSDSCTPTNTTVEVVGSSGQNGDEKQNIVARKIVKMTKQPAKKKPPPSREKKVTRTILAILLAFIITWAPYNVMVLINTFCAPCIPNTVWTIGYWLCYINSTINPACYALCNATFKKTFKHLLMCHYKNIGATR

[5] = molecular target: Kappa-type opioid receptor (Homo sapiens) (UniProt P41145); assay: Binding affinity at KOP receptor at 1 uM
Kappa-type opioid receptor (Homo sapiens), sequence (P41145 whole entry): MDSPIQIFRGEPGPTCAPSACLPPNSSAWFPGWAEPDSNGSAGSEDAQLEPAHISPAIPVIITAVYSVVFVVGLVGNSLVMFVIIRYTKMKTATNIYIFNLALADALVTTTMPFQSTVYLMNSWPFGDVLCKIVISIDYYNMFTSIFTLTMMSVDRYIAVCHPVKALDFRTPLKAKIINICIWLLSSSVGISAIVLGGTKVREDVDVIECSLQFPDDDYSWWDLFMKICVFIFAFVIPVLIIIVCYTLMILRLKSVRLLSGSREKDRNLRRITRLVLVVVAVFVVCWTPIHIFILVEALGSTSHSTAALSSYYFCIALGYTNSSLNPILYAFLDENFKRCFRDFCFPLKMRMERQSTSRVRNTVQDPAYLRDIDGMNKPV

[6] = molecular target: 5-hydroxytryptamine receptor 1B (Homo sapiens) (UniProt P28222); assay: Binding affinity at 5HT1B receptor at 1 uM
5-hydroxytryptamine receptor 1B (Homo sapiens), sequence (P28222 whole entry): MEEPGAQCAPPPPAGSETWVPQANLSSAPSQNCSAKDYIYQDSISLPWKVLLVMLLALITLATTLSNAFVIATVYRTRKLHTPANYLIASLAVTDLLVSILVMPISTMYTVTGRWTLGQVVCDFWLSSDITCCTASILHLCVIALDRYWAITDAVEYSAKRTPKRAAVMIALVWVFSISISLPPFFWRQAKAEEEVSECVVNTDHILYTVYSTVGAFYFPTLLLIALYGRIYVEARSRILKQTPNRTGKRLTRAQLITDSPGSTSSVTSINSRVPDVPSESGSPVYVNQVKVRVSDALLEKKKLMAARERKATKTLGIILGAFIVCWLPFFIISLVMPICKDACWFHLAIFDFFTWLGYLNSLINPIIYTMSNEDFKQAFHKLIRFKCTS

[7] = test system: Voltage-gated potassium channel; assay: Binding affinity for potassium channel at 1 uM; type: protein assay; details: human
[8] = test system: Voltage-gated calcium channel; assay: Binding affinity for calcium channel at 1 uM; type: protein-complex assay; details: human
[9] = molecular target: Sodium-dependent noradrenaline transporter (Homo sapiens, UniProt P23975); assay: Inhibition of [3H]nisoxetine uptake in human NET expressed in MDCK cells; type: cell-based
Sodium-dependent noradrenaline transporter, sequence (P23975 whole entry): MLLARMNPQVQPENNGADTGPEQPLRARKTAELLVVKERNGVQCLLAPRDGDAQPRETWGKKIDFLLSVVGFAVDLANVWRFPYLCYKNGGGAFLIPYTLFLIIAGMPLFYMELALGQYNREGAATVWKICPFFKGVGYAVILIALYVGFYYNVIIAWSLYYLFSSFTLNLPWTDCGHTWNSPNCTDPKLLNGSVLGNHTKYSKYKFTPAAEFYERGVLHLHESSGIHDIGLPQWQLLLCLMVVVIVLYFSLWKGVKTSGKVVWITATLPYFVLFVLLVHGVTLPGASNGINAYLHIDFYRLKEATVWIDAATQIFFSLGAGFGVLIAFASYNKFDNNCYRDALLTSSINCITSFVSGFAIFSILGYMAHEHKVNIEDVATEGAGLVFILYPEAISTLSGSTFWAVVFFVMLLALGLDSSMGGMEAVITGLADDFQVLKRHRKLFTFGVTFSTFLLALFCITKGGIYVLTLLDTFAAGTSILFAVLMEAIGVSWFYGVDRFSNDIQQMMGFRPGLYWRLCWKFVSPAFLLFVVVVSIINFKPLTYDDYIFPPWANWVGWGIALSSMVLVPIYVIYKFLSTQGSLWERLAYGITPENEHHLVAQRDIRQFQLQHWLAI

[10] = molecular target: Sodium-dependent dopamine transporter (Homo sapiens, UniProt Q01959); assay: Inhibition of [3H]WIN-uptake in human DAT expressed in CHO cells; type: cell-based
Sodium-dependent dopamine transporter, sequence (Q01959 whole entry): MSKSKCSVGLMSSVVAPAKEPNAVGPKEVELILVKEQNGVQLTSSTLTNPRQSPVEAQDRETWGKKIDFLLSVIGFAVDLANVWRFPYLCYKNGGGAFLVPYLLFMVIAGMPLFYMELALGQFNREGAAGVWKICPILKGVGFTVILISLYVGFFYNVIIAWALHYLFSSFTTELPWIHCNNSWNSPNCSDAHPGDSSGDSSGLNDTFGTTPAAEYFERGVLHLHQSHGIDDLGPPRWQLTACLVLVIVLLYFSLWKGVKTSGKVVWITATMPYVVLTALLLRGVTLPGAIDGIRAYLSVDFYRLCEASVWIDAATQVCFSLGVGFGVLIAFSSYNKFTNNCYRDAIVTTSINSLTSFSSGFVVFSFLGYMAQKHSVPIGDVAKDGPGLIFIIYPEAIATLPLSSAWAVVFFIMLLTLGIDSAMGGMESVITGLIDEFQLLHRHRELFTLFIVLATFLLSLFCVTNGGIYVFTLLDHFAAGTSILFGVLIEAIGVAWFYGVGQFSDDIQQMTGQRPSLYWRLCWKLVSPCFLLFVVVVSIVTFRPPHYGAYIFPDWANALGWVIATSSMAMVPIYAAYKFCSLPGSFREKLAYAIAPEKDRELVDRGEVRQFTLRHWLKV
How it was run: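 Human DAT expressed in CHO cells; membranes were incubated on ice for 2 h with 10.9 nM [3H]-WIN 35,428, then harvested by rapid filtration. Nonspecific binding was defined with GBR-12909. Ki values are means of at least three experiments run in triplicate, with SEM.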

[11] = Plasma clearance in po and iv dosed rat; type: ADME, organism-based
[12] = Volume of distribution at steady state in po and iv dosed rat; type: ADME, organism-based; details: in vivo, read-out: Vdss
[13] = Half life in po and iv dosed rat; type: ADME, organism-based; details: in vivo
[14] = Bioavailability in po dosed rat; type: ADME, organism-based; details: in vivo
Rattus norvegicus [15] = assay: Ex vivo receptor occupancy at SERT in rat at 0.3 mg/kg, sc; type: functional; details: route subcutaneous
How it was run: (§1)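 Ex vivo receptor occupancy was measured in rat brain at SERT and at the H3 receptor after a single subcutaneous dose. Brain drug concentrations were determined alongside occupancy.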

Rattus norvegicus [16] = assay: Ex vivo receptor occupancy at histamine H3 receptor in rat at 0.3 mg/kg, sc; type: functional; details: route subcutaneous; how it was run: as §1
Brain = assay: Drug level in rat brain at 0.3 mg/kg, sc; type: ADME, organism-based; set-up: dose 0.3 mg/kg, route subcutaneous; details: in vivo, read-out: Drug uptake
[17] = Cmax in rat brain at 10 mg/kg, po; type: ADME, organism-based; set-up: dose 10 mg/kg, route oral

T1 sequence (Q9Y5N1 whole entry): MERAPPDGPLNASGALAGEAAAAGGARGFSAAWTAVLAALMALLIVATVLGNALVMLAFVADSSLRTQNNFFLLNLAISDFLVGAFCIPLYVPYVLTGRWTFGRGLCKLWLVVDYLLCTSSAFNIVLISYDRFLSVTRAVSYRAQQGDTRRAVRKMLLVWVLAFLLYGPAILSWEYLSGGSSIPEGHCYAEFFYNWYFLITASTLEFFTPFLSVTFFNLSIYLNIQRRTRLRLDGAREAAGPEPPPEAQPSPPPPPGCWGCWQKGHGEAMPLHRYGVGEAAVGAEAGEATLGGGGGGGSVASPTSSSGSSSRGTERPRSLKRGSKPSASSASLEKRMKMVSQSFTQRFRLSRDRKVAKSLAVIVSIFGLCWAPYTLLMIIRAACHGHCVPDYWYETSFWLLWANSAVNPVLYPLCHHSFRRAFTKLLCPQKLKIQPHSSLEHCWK

Compound	Ki (Histamine H3 receptor [1]) [nM]	Kb (Histamine H3 receptor [2]) [nM]	Activity (Homo sapiens)	Activity [3]	Activity [4]	Activity [5]	Activity [6]	Activity [7]	Activity [8]	Ki [9] [nM]	Ki [10] [nM]	clearance [11] [mL/min/kg]	Vd [12] [L/kg]	half-life [13] [min]	bioavailability [14] [%]	Activity (Rattus norvegicus [15]) [%]	Activity (Rattus norvegicus [16]) [%]	concentration (Brain) [nM]	Cmax [17] [µM]
COc1ccc([C@@H]2CN(C)Cc3cc(OCCCN4CCOC[C@@H]4C)ccc32)cc1	5.6	0.891	inactive	inactive	inactive	inactive	inactive	Not Active	Not Active	121	102	18.1	6.8	540	5	100	100	880	–
CSc1ccc(C2CN(C)Cc3cc(OCCCN4CCC(F)CC4)ccc32)cc1 (racemic)	–	–	inactive	inactive	inactive	inactive	inactive	–	–	–	–	–	–	–	–	–	–	–	–
CSc1ccc(C2CN(C)Cc3cc(OCCCN4CCOCC4)ccc32)cc1 (racemic)	–	–	inactive	inactive	inactive	inactive	inactive	Not Active	Not Active	106	29	14	5.1	396	38	100	100	670	9.6
